SENP1 FRET inh: SENP1 (human) catalytic domain inhibition. Q9P0U3. inhibition, % at 10 µM. recombinant SENP1 catalytic domain, CyPet-SUMO1-YPet FRET cleavage. hit rate 0.21% among 360,000;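 active = inhibition at least 30% at 10 µM, raw YFP signal under a set limit, fluorescence ratio 0.5 to 1.5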
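system = hSENP1 catalytic domain, recombinant | reagent = SFCypet-SUMO1-SFYpet substrate at 25 nM | doses = one dose per compound, 10 µM, 0.5% DMSO | incubation = enzyme reaction for 50 min at room temperature, dark | measured by = FRET, CFP and YFP emission | controls = no-enzyme low, enzyme-DMSO high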
NadD inh: blocks S. aureus nicotinate mononucleotide adenylyltransferase; hit rate 0.78% among 360,000; inhibition, % at 20 µM; AID 602399; purified NadD enzyme, colorimetric absorbance read-out; in the data active = inhibition above about 26%
B2AR ag: human beta-2 adrenergic receptor agonism by FAP; P07550; Am2.2-beta2AR cells, FAP receptor internalization, flow cytometry; response, % (concentration not given with the values); hit rate 0.43% among 340,000; AID 504454;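 active = response above a set limit, near 3 SD of response in nonfluorescent compounds, cut at about 42% in these data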
ABHD5 PLIN5 PPI: blocks binding of human ABHD5 to perilipin-5; Split G. princeps luciferase complementation, luminescence, 4 h; hit rate 0.78% among 360,000; Q00G26+Q8WTS1; inhibition, % at 4 µM; AID 602281;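 active = inhibition above the mean inhibition across every tested compound plus 3 SD, cut at about 22% in these data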
GRK2 aptamer HTS: human GRK2 inhibition via aptamer displacement; P25098; bead flow cytometry, FAM-aptamer displacement from GRK2; inhibition of aptamer binding, % at 10 µM; hit rate 0.59% among 330,000; AID 488847;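 active = inhibition of aptamer binding above 40%, roughly 3 SD of noise, on plates passing a quality check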;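 note: median bead fluorescence of bound FAM aptamer so fluorescent compounds give negative values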
Target sequence (P25098 whole entry, looked up): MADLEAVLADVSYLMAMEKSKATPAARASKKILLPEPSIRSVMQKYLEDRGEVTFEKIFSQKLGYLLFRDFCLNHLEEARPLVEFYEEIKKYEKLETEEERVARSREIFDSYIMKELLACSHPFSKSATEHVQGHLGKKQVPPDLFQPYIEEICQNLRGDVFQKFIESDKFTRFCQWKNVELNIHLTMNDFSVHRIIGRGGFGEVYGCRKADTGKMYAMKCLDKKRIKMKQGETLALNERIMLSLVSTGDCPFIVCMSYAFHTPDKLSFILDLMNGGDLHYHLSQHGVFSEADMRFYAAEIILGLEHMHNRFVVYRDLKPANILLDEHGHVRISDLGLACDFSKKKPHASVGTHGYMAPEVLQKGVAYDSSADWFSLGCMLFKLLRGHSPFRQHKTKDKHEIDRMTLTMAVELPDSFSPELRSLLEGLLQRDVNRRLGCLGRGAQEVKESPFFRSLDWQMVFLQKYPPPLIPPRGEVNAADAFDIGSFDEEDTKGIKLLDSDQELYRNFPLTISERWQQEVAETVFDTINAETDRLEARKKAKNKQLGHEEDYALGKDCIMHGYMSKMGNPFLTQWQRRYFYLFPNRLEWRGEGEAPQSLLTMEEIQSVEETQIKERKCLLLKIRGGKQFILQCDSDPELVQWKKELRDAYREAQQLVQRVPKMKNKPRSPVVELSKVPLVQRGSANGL
NadD conf: NadD (S. aureus) inhibition, single concentration confirmation | shares compounds with NadD inh | purified S. aureus NadD, colorimetric enzyme assay | inhibition, % at 20 µM | hit rate 13% among 2,000 | AID 624309; in the data active = inhibition mostly above about 42%, no sharp cut-off; inactive = mostly below about 42%
Large screens that a line does not name were inactive (follow-up assays come after a bar, where shown). Sampled rows, rich in hits. Any-hit rate of the full collection: about 2.5%.

Nc1c(S(=O)(=O)c2ccccc2)c2nc3ccccc3nc2n1/N=C/c1cccc(O)c1	NadD inh 46.9 | NadD conf inactive
O=C(NS(=O)(=O)NC1CCCCC1)C1=C(N2CCCC2)COC1=O	none
Cc1cc(Br)c2nc(-c3ccccc3)c(Cc3cccc(Cl)c3)n2c1	NadD inh 31 (no result: B2AR ag, GRK2 aptamer HTS) | NadD conf inactive
CCN(C(=O)COC(=O)CCc1ccc(OC)cc1)c1c(N)n(Cc2ccccc2)c(=O)[nH]c1=O	none (no result: GRK2 aptamer HTS)
CCOC(=O)c1cc(-c2ccco2)nc2c1c(C)nn2-c1ccccc1	NadD inh 33 | NadD conf inactive
Cc1ccc(NS(=O)(=O)c2ccc(Cl)c(C(=O)Nc3ccccc3-c3nc4ccccc4[nH]3)c2)cc1C	NadD inh 47 | NadD conf inactive
COc1cc(/C=C2\SC(=O)N(Cc3ccc(F)cc3)C2=O)cc([N+](=O)[O-])c1O	NadD inh 38 (no result: GRK2 aptamer HTS) | NadD conf inactive
CCNC(=O)C1(C)CCN(Cc2noc(-c3c(C)noc3C)n2)C1 (stereo not drawn)	none (no result: B2AR ag, GRK2 aptamer HTS)
CCCn1c(/C=C/c2ccco2)nc2ccccc21	none
COc1ccc(NC(=O)c2cc(S(=O)(=O)N3CCc4ccccc43)cn2C)c(OC)c1	none
COc1ccc(-n2ccn(CC(=O)Nc3ccccc3OC)c(=O)c2=O)cc1	none
CC(C)C[C@H]1CNC(=S)N1C[C@H]1CCCN1C[C@H](CC(C)C)N1C[C@H](Cc2ccc(O)cc2)N(CC2CCCCC2)C1=S	NadD inh 40.9 (no result: B2AR ag, GRK2 aptamer HTS) | NadD conf inactive
Cc1ccc(-c2csc3ncnc(SCc4ccc(C(=O)O)cc4)c23)cc1	NadD inh 32 | NadD conf inactive
Cc1[nH]c2ccc(C(=O)NCCCN(C)C3CCCCC3)cc2c1C	none
Cc1noc(C)c1NC(=O)Nc1cccc2c1O[C@H](CN(C)S(=O)(=O)c1cccs1)[C@@H](C)CN([C@H](C)CO)C2=O	none
CC1CCc2c(sc(Nc3nc4c(F)cccc4s3)c2C(N)=O)C1 (stereo not drawn)	NadD inh 36 | NadD conf inactive
CSCCC(NC(=O)c1ccc(Cl)cc1Cl)C(=O)N(C)Cc1nc2ccccc2c(=O)[nH]1 (stereo not drawn)	none (no result: GRK2 aptamer HTS)
O=C(CN1CCN(C(=O)CCC(=O)N2CCC(c3ccccc3)=N2)CC1)Nc1ccc(F)cc1	none (no result: GRK2 aptamer HTS)
Cc1sc2ncnc(SCc3ccc(C(=O)O)cc3)c2c1C	none
COC(=O)c1ccc2c(=O)[nH]c(CN3c4ccccc4CC3C)nc2c1 (stereo not drawn)	NadD inh 50 | NadD conf inactive
O=S(=O)(CC(O)CS(=O)(=O)c1ccc(Cl)cc1)c1ccccc1 (stereo not drawn)	none (no result: ABHD5 PLIN5 PPI)
COC(=O)c1ccc(C23CC4(C2)[C@H](CN(CC2CCCCC2)[C@@H]4c2ccccc2)C3c2ccc(Cl)nc2)cc1 (stereo partly drawn)	NadD inh 35 | NadD conf inactive
Cc1noc(C)c1NC(=O)N(C)C[C@@H]1Oc2c(NC(=O)c3ccncc3)cccc2C(=O)N([C@H](C)CO)C[C@@H]1C	NadD inh 36 | NadD conf 57
COc1ccc(/C=C(\C#N)c2nc3ccc(C)cc3[nH]2)cc1Oc1ccc(C(F)(F)F)cc1[N+](=O)[O-]	NadD inh 32 | NadD conf inactive
CCOC(=O)C1=C(C)c2ccccc2N(C(=O)OC)C1(C)C(=O)OCC (stereo not drawn)	NadD inh 43.7, ABHD5 PLIN5 PPI 30.4 | NadD conf 69.0
CC(C)(C)c1ccc(C(=O)N/C(=C\c2cccc([N+](=O)[O-])c2)C(=O)Nc2cccc(C(=O)O)c2)cc1	NadD inh 31 | NadD conf inactive
CCc1ccc2nc(NC(=O)C3CCN(c4ncnc5sc(C)c(C)c45)CC3)sc2c1	NadD inh 33 | NadD conf inactive
Cc1ccc(Cn2c(C(C)Nc3nc(-c4ccc(Cl)c([N+](=O)[O-])c4)cs3)nc3cc(C(F)(F)F)ccc32)cc1 (stereo not drawn)	NadD inh 37 | NadD conf inactive
COc1ccc(-c2nnc3sc(-c4ccco4)nn23)cc1OC	none
COc1ccc(/C=C2\SC(=S)N(NC(=O)c3ccncc3)C2=O)cc1OC	none (no result: SENP1 FRET inh, NadD inh, B2AR ag, ABHD5 PLIN5 PPI)
Clc1cccc(Cl)c1C1Nc2cccc3cccc(c23)N1	none
CC(NC(=O)C1CCN(S(=O)(=O)c2ccc3c(c2)NC(=O)CO3)CC1)c1ccccc1 (stereo not drawn)	none (no result: B2AR ag)
CCN1c2ccccc2NC2C1C(C(C)=O)C(=O)N2c1ccc(Cl)cc1 (stereo not drawn)	NadD inh 37 | NadD conf inactive
COC(=O)[C@@H](NCc1cccc(CN[C@H](C(=O)OC)c2ccccc2)c1)c1ccccc1	none
CCOC(=O)C1=C(COC(=O)c2ccccc2OC(F)F)NC(=O)NC1C (stereo not drawn)	none
COc1cc(C(C#N)N2N=C(c3ccccc3)CC2c2ccccc2)ccc1O (stereo not drawn)	none
COc1cc(C#Cc2c(-c3cncn3C)n(C)c3ccc(-c4cnc(N5CCOCC5)nc4)cc23)cc(OC)c1	NadD inh 45 | NadD conf inactive
COc1cc2c(cc1NC(=O)C(C)OC(=O)c1ccc(S(=O)(=O)Nc3ccccc3Cl)cc1)oc1ccccc12 (stereo not drawn)	NadD inh 32 | NadD conf inactive
O=C(C[C@H]1C[C@H](C(=O)N2CCCCC2)[C@@]2(CCc3ccccc3)c3[nH]c4cc(-c5ccco5)ccc4c3CCN2C1=O)NCCC1=CCCCC1	NadD inh 56 | NadD conf inactive
Cc1ccc(Cn2c(C(C)Nc3nc(-c4ccc(C)cc4)cs3)nc3cc(Cl)c(Cl)cc32)cc1 (stereo not drawn)	NadD inh 35 | NadD conf inactive
Cc1cccc(-n2nc(C(=O)Nc3ccccc3)n3c(=O)cc(-c4ccccc4)nc23)c1	NadD inh 30 | NadD conf inactive
COc1ccc(-c2c3c([nH]c(=S)c2C#N)CCC3)cc1	NadD inh 36.1 (no result: GRK2 aptamer HTS) | NadD conf inactive
N#Cc1c(N2CCN(c3ccc(F)cc3)CC2)nc(N)c2c(N)nc3c(c12)CC(=O)N3C1CC1	NadD inh 44 (no result: GRK2 aptamer HTS) | NadD conf inactive
O=C(NC(Cc1c[nH]c2ccccc12)C(=O)N/N=C/c1ccc(Cl)cc1)c1cccs1 (stereo not drawn)	NadD inh 31 | NadD conf inactive
Cc1cc(C(=O)N/N=C/c2cc(Br)ccc2OC(=O)c2ccccc2)n[nH]1	none
O=C(Nc1ccc(Cl)cc1)[C@@H]1[C@@H]2C(=O)N(c3ccc4ccccc4c3)C(=O)[C@@H]2[C@H]2C=CC=NN21	NadD inh 57 | NadD conf inactive
Cc1ccc(Cn2c(/C=C/c3ccco3)nc3ccccc32)cc1	NadD inh 31.7 | NadD conf inactive
COc1ccc(Cl)cc1NC(=O)C(C)OC(=O)c1ccc(NS(=O)(=O)c2ccc3[nH]c(=O)[nH]c3c2)cc1 (stereo not drawn)	NadD inh 36 | NadD conf inactive
O=C(O)c1ccc(/C=N/NC(=O)c2ccc(CN3c4cccc5cccc(c45)S3(=O)=O)cc2)cc1	NadD inh 30 | NadD conf 66
CCN(CC(=O)Nc1c(F)cccc1F)C(=O)c1ccc2ncsc2c1	none
CCn1c(SC(C)C(=O)NC2CCCC2)nc2cc(S(N)(=O)=O)ccc21 (stereo not drawn)	none
